In ChEMBL document CHEMBL1153167, “Gastroprotective flavonoid constituents from Oroxylum indicum Vent” (Bioorg Med Chem Lett, 2010) one finds Activity data, which are given here for six compounds.

Common to all, as to assay type: functional, organism-based
Holding throughout (set-up): dose 25 mg/kg

In test [1] the test system is Rattus norvegicus. Description: Gastroprotective activity against pylorus ligation-induced ulcer in 48 hrs fasted Wistar rat at 25 mg/kg rat pretreated 1 hr before pylorus ligation measured after 4 hrs. The procedure, abridged: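 Rats fasted 48 h, six per group, were dosed as a 1% Tween-80 suspension at 1 mL per rat. After 1 h the pylorus was ligated under anesthesia. Animals were killed 4 h after ligation for evaluation. Read-out is % protection, mean ± SD.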

For test [2], the system named is Rattus norvegicus. Description: Gastroprotective activity against cold restraint-induced ulceritis in Wistar rat at 25 mg/kg, po pretreated before cold restraination measured after 2 hrs. The procedure, abridged:
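After the oral dose, rats (six per group) were restrained at 4 °C for 2 h. The stomach was then opened along the greater curvature and severity was scored as mean ulcer index. Read-out is % protection, mean ± SD.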

For test [3], the system named is Rattus norvegicus. Description: Gastroprotective activity against ethanol-induced ulceritis in 48 hrs fasted Wistar rat at 25 mg/kg, po pretreated 1 hr before ethanol challenge followed by pylorus ligation measured after 4 hrs. The method, boiled down:
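Rats fasted 48 h, six per group, were dosed orally. Ethanol was given intragastrically 1 h later. One hour after the ethanol, the pylorus was ligated under anesthesia. Animals were killed 4 h after ligation and ulcers were indexed. Read-out is % protection, mean ± SD.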

The test system of test [4] is Rattus norvegicus. Briefly: Gastroprotective activity against aspirin-induced ulceritis in Wistar rat at 25 mg/kg, po pretreated 5 days before aspirin challenge measured after 24 hrs of fasting. The method, boiled down:
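Rats, six per group, were dosed with test sample for five days, then given aspirin 200 mg/kg body weight suspended in 1% Tween-80. They were fasted 24 h and killed by cervical dislocation. Stomachs were opened along the greater curvature, washed with lukewarm saline and scored for ulcer index under a dissecting microscope. Read-out is % protection, mean ± SD.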

The source made the active and inactive calls. The rule behind the calls is not given here.

On to `COc1cc(O)c2c(=O)cc(-c3ccccc3)oc2c1`, for which the outcome in the test with Rattus norvegicus [1], in the test with Rattus norvegicus [2], in the test with Rattus norvegicus [3] and in the test on Rattus norvegicus [4] was inactive.

Take `COc1c(O)cc2c(c1O)C(=O)C[C@@H](c1ccccc1)O2`: the result in the test with Rattus norvegicus [1], in the test on Rattus norvegicus [2], with Rattus norvegicus [3] and in the test on Rattus norvegicus [4] was Active.

For `COc1ccc(-c2cc(=O)c3c(O)cc(OC)cc3o2)cc1`, the outcome in the test on Rattus norvegicus [1], with Rattus norvegicus [2], in the test with Rattus norvegicus [3] and in the test on Rattus norvegicus [4] was inactive.

For the compound `COc1c(O)cc2oc(-c3ccccc3)cc(=O)c2c1O`, the outcome in the test with Rattus norvegicus [1], in the test with Rattus norvegicus [2], in the test with Rattus norvegicus [3] and in the test with Rattus norvegicus [4] was Active.

Regarding `COc1cc(O)c2c(=O)cc(-c3c(OC)cccc3O[C@H]3O[C@@H](CO)[C@H](O)[C@@H](O)[C@@H]3O)oc2c1`, the outcome with Rattus norvegicus [1], in the test with Rattus norvegicus [2], in the test with Rattus norvegicus [3] and in the test with Rattus norvegicus [4] was inactive.

For the compound `O=c1cc(-c2ccccc2)oc2cc(O)cc(O)c12`, the outcome in the test with Rattus norvegicus [1], in the test with Rattus norvegicus [2], with Rattus norvegicus [3] and with Rattus norvegicus [4] was Active.
